Most compounds without a hit are left out; they make up all but 2.3% or so of the library.
OXTR potentiator = potentiates the human oxytocin receptor response | 0.061% of 320,000 active | activation, % at 3 µM | CHO-OTR cells, Fluo-8 calcium fluorescence, potentiator mode; 0% = oxytocin EC15, 100% = EC100 | AID 2445;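 active = activation above that plate's cutoff, the mean activation of tested compounds plus 3 SD, cut at about 6.6% in these data, passing the limit was not always enough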;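 also: 100% uses oxytocin at 75 nM as the full agonist control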
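assay system = CHO-OTR cells, human receptor | schedule = compound 6 min at room temperature before oxytocin, 100 s read | detection = Fluo-8 intracellular calcium fluorescence, ex 470-495, em 515-575 nm | evaluation = normalized max/min fluorescence ratio, % activation | control set = EC15 oxytocin alone as 0%, 75 nM oxytocin (EC100) as 100%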
TAAR1 antag = human TAAR1 antagonism. Q96RJ0. CHO RD-HGA16 TAAR1, Fluo-8 calcium fluorescence, antagonist. inhibition, % at 3 µM. 1.5% of 360,000 active. AID 624466;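 active = inhibition above a per-plate cutoff, the mean inhibition of test compounds on that plate plus 3 SD, cut at about 49% in these data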;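 also: 0% = DMSO plus EC80 beta-PEA response and 100% = DMSO alone without agonist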
Target sequence (Q96RJ0 whole entry, looked up): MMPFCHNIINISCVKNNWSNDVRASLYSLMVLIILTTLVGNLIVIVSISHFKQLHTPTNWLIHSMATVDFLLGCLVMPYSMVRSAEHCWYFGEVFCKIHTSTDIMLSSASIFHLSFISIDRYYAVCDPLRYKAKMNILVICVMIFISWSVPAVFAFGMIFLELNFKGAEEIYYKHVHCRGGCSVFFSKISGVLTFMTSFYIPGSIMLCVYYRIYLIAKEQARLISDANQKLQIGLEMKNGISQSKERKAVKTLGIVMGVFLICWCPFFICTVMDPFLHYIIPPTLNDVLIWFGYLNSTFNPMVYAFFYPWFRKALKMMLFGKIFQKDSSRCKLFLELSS
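test system = CHO RD-HGA16 cells bearing hTAAR1 | replication = singlicate | controls = DMSO-only wells and EC80 β-PEA-stimulated wells | reagent = EC80 β-phenethylamine stimulus | read-out basis = percent inhibition of PEA-evoked calcium signal, max/basal emission ratio | schedule = seeding 17-24 h prior, 75-min 37 °C, 30-min RT dye loading | signal = kinetic Fluo-8 calcium fluorescence measurement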
V1aR counter = counter-screen for oxytocin receptor agonists: human V1a receptor agonists | P37288 | CHO-V1R cells, Fluo-8 calcium fluorescence, agonist mode; 0% DMSO, 100% 3 nM vasopressin | activation, % at 3 µM | 0.25% of 320,000 active | AID 2797;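 active = activation above the mean activation of all tested compounds plus 3 SD, per screening run, cut at about 20% in these data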;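 also: signal is peak over basal fluorescence ratio across a 100 second FLIPR read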
OXTR agonist = agonists of human oxytocin receptor. P30559. CHO-OTR cells, Fluo-8 calcium fluorescence; normalized: DMSO 0%, oxytocin 100%. activation, % at 3 µM. 0.32% of 320,000 active. AID 2435;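 active = activation above the mean of all tested compounds plus 3 SD, cutoff set per screening run, cut at about 20% in these data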;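 also: peak over basal fluorescence ratio from a 100 s FLIPR kinetic read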
TAAR1 agonist = agonists of human TAAR1 | activation, % at 3 µM | CHO RD-HGA16 TAAR1, Fluo-8 calcium fluorescence; vehicle wells 0%, saturating PEA agonist 100% | 0.99% of 360,000 active | Q96RJ0 | AID 624467;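 active = activation above the mean activation of all test compounds in the run plus 3 SD, cut at about 38% in these data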
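Assay system: CHO-derived RD-HGA16 cells with stable Gα16 and human TAAR1; timing: 17-24 h seeding, 75 min 37 °C dye, 30 min RT; read-out: % activation from peak over basal fluorescence ratio, DMSO-to-PEA scaled; measured by: kinetic Fluo-8 calcium fluorescence; benchmarks: low control DMSO, high control PEA (EC100); doses: 3 µM single concentration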
nonsel antag count = nonselective antagonist in TAAR1 antagonist counter-screen; shares compounds with TAAR1 antag; counterscreen cell line, calcium fluorescence, antagonist mode; inhibition, % at 3 µM; 77% of 2,400 active; in the data active = inhibition above about 22%;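 also: CHO-Ga16 host cells stimulated with ATP at an EC80 level; 0% = agonist EC80 plus vehicle and 100% = vehicle without agonist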
TAAR1 ant conf = human TAAR1 antagonism, confirmed; shares compounds with TAAR1 antag; TAAR1-expressing cells, fluorescence antagonist read-out; inhibition, % at 3 µM; 40% of 2,400 active; AID 651785; in the data active = inhibition above about 49%;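 also: CHO-Ga16 host cells challenged with agonist PEA near its EC80; 0% = agonist at EC80 plus vehicle and 100% = vehicle with no agonist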
Ga16 ag counter = nonselective Ga16 agonist in TAAR1 antagonist counter-screen | activation, % at 3 µM | 18% of 2,400 active | shares compounds with TAAR1 antag | Ga16-expressing cells, calcium fluorescence, agonist counterscreen | AID 651953; in the data active = activation above about 12%;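 also: 0% = vehicle wells and 100% = saturating stimulus response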
TAAR1 ag counter = counter-screen for human TAAR1 antagonists: TAAR1 agonists | shares compounds with TAAR1 antag | hTAAR1 cell line, fluorescence activation, agonist mode | activation, % at 3 µM | 2% of 2,400 active; in the data active = activation above about 37%;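 also: CHO cells stably expressing TAAR1 with calcium dye readout; 0% = DMSO vehicle and 100% = full agonist response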
* marks the source's active call; other numbers are inactive results; x = not tested or not shown.

SMILES	OXTR potentiator	TAAR1 antag	V1aR counter	OXTR agonist	TAAR1 agonist	nonsel antag count	TAAR1 ant conf	Ga16 ag counter	TAAR1 ag counter
CC(C)(C)c1cc(C(=O)NCc2cc(F)cc3c2OCOC3)n(Cc2ccccc2)n1	-15.1	81.2*	-2.2	-2.5	3.8	33.6*	54.8*	4.7	1.5
CCc1nc2ccccc2c(C(=O)OCCN2C(=O)c3ccccc3C2=O)c1C	-5.3	66.4*	-1.0	-1.7	3.8	26.1*	43.7	6.3	5.0
C=CCN=C1NC(c2ccc(C(F)(F)F)cc2)C(C(=O)OC)=C(C)N1Cc1ccccc1C(F)(F)F (configuration not stated)	x	11.9	x	x	6.0	x	x	x	x
O=C(O)c1ccc(NCCc2ccc(Cl)cc2)c([N+](=O)[O-])c1	-14.4	1.1	4.9	10.8	8.5	x	x	x	x
COc1cc(O)c(CC=C(C)C)c(O)c1C(=O)CCc1ccc(O)cc1	-8.2	89.5*	5.3	14.4	26.2	44.4*	60.8*	16.3*	22.8
Cc1cc(O)ccc1C1(c2ccc(O)cc2C)OC(=O)c2ccccc21	-8.4	14.5	5.8	7.2	30.7	x	x	x	x
CN(C)c1ccc(C(=O)/C=C/c2cccnc2)cc1	-1.0	-4.5	-1.0	-0.7	0.5	x	x	x	x
CC(C)(C)OC(=O)NCCCC[C@H](NC(=O)c1nc[nH]c1C(=O)NCC(=O)OCc1ccccc1)C(=O)OC(C)(C)C	-3.4	54.9*	1.1	-2.1	8.2	23.3*	29.2	1.4	-1.4
O=[N+]([O-])c1ccc(-c2c(-c3ccccc3)ncc3cc(F)ccc23)cc1	-2.9	82.0*	-0.4	-1.4	0.2	19.3	55.3*	1.3	3.4
O=C1NC(Cc2ccc(O)cc2)c2nc3cc(F)c(F)cc3c(=O)n2-c2cc3ccccc3cc21 (configuration not stated)	x	37.6	x	x	1.8	x	x	x	x
CC(C)(C)OC(=O)CNC(=O)c1nc[nH]c1C(=O)NCc1ccc(CNC(=O)OC(C)(C)C)cc1	-19.4	70.5*	8.4	9.2	17.9	40.5*	53.8*	15.6*	17.2
Cc1c(C(=O)NCc2c(F)cc(F)cc2F)oc2ccc(S(=O)(=O)N3CCOCC3)cc12	-10.0	68.0*	2.7	3.3	19.1	24.0*	47.1	11.4	17.4
COC(=O)C1=C(C)N(Cc2ccccc2C(F)(F)F)C(=NCc2cc(OC)c(OC)c(OC)c2)NC1c1ccc(Cl)cc1 (configuration not stated)	x	-5.0	x	x	9.0	x	x	x	x
Cc1ccccc1CN(C)CC(=O)Nc1cccc(S(=O)(=O)N(C)c2ccccc2)c1	-7.7	-1.8	0.3	-1.4	-2.0	x	x	x	x
CCn1c(=O)c(C(=O)Nc2ccccc2)c(O)c2ccccc21	-6.5	-8.4	2.4	-0.8	3.5	x	x	x	x
COc1cccc(C(=O)Nc2cccc(NC(=O)c3ccccc3Cl)c2)c1	5.7	67.7*	0.2	-0.7	10.0	19.6	43.1	8.1	4.9
Cc1c(C(=O)Nc2ccc(F)cc2)oc2ccc(S(=O)(=O)N3CCC4(CC3)OCCO4)cc12	-7.6	62.5*	8.8	12.8	24.5	40.3*	50.5*	12.2*	9.3
Cc1cccc(N(Cc2ccccc2)C(=O)c2ccc(CS(C)(=O)=O)cc2)c1	-10.2	-8.5	5.1	0.1	2.6	x	x	x	x
C[C@H](CO)N1C[C@H](C)[C@@H](CN(C)C(=O)Nc2cc(F)ccc2F)Oc2ncc(-c3cccc(F)c3)cc2C1=O	x	-18.2	x	x	2.4	x	x	x	x
COc1ccc(/C=N/NC(=O)c2cccc(NC(=O)c3ccccc3Cl)c2)c(OC)c1	1.0	59.6*	-0.5	-1.2	5.8	24.2*	45.4	4.9	2.2
CCOc1cc(/C=N/NC(=O)c2cc(-c3cccc(OC)c3)nc3ccccc23)ccc1O	-18.4	75.9*	0.6	-2.4	8.0	13.6	46.2	8.3	7.6
COc1ccc(-c2cc(C(=O)NNC(=O)c3csc(N4CCOCC4)n3)c3ccccc3n2)cc1	-4.6	60.8*	0.8	-0.2	9.3	30.1*	44.6	6.5	5.2
CCCCNc1c(-c2ccc(OC)c(Sc3ccc(OC)cc3)c2)nc2ccccn12	-10.0	x	2.0	-1.0	x	x	x	x	x
O=C(c1ncn(Cc2ccccc2)c1C(=O)N1CCN(c2ccccc2)CC1)N1CCN(c2ccccc2)CC1	-8.4	12.7	1.5	0.5	10.3	x	x	x	x
C=CCN(c1ccccc1)S(=O)(=O)c1cccc(C(=O)NCC(c2ccccc2OC)N2CCCC2)c1 (configuration not stated)	1.8	-37.3	-0.4	-3.1	0.5	x	x	x	x
COc1cccc(-c2ncn(CCc3ccccc3OC)c2CC(C)C)c1	x	62.1*	x	x	10.6	39.0*	49.3*	8.2	38.0*
Cc1ccc(C(=O)Nc2cccc(-c3ccc(N4CCOCC4)nn3)c2)cc1[N+](=O)[O-]	3.0	59.9*	-1.4	-3.0	12.7	21.4	45.0	8.1	5.2
O=C(NCC(=O)N(Cc1ccccc1)C(C(=O)NCC1CCCO1)c1ccccc1)c1ccco1 (configuration not stated)	-8.8	53.4*	5.2	6.6	18.9	19.6	45.5	10.2	9.6
O=C(Cc1ccc(NC(=O)C2CCN(C(=O)CCc3ccccc3)CC2)cc1)Nc1cccc(C(=O)N2CCCC2)c1	x	-41.3	x	x	-0.1	x	x	x	x
Cc1cc(C)cc(NC(=O)Nc2cccnc2)c1	x	-4.7	x	x	18.1	x	x	x	x
